Converted amounts (≈) assume the structure as drawn. *1 amine or outer side, *2 acyl side, *3 side chain or, on linkers, in order; H or OH if unused. Where a SMILES comes first, the peptide text is derived from it. Bridges are numbered along the chain shown (N, C = ends). [ ]: non-standard residue; d: D form. The star is where a group is joined. hTyr(3S-OH,4S-OH,3'-OSO3H) = N[C@H](C(=O)O)[C@H](O)[C@@H](O)c1ccc(O)c(OS(=O)(=O)O)c1; Orn(4R-OH,5R-OH) = O=C([C@H](C[C@@H](O)[C@@H](O)N[*:3])N[*:1])[*:2]; Pro(3S-OH,4S-Me) = C[C@H]1CN[C@H](C(=O)O)[C@H]1O; X1 = CCCCCOc1ccc(-c2cc(-c3ccc(C(=O)*)cc3)no2)cc1; Gln(3R-OH) = NC(=O)C[C@@H](O)[C@H](N)C(=O)O; Hyp = O=C(O)[C@@H]1C[C@@H](O)CN1
How the values were obtained:
[1] = Ratio of AUC in ICR/Swiss neutropenic mouse at static dose of 1.98 mg/kg, ip after 24 hrs to MIC for Candida albicans isolate 580; format: functional; conditions: route intraperitoneal
[2] = Ratio of AUC in ICR/Swiss neutropenic mouse at static dose of 2.4 mg/kg, ip after 24 hrs to MIC for Candida glabrata isolate 35315; format: functional; conditions: route intraperitoneal
[3] = Ratio of AUC in ICR/Swiss neutropenic mouse at static dose of 0.90 mg/kg, ip after 24 hrs to MIC for Candida glabrata isolate 5376; format: functional; conditions: dose 0.9 mg/kg; route intraperitoneal
[4] = Ratio of fAUC in ICR/Swiss neutropenic mouse at static dose of 2.84 mg/kg, ip after 24 hrs to MIC for Candida albicans isolate 98-210; format: functional; conditions: route intraperitoneal
[5] = Ratio of fAUC in ICR/Swiss neutropenic mouse at static dose of 1.98 mg/kg, ip after 24 hrs to MIC for Candida albicans isolate 580; format: functional; conditions: route intraperitoneal
[6] = Ratio of fAUC in ICR/Swiss neutropenic mouse at static dose of 0.06 mg/kg, ip after 24 hrs to MIC for Candida glabrata isolate 32930; format: functional; conditions: route intraperitoneal
[7] = Ratio of fAUC in ICR/Swiss neutropenic mouse at static dose of 0.41 mg/kg, ip after 24 hrs to MIC for Candida glabrata isolate 33609; format: functional; conditions: route intraperitoneal
[8] = Ratio of fAUC in ICR/Swiss neutropenic mouse at static dose of 1.34 mg/kg, ip after 24 hrs to MIC for Candida glabrata isolate 513; format: functional; conditions: route intraperitoneal
[9] = Ratio of AUC in ICR/Swiss neutropenic mouse at 1-Log kill dose of 10.4 mg/kg, ip after 24 hrs to MIC for Candida albicans isolate 98-210; format: functional; conditions: route intraperitoneal
[10] = Ratio of AUC in ICR/Swiss neutropenic mouse at 1-Log kill dose of 4.08 mg/kg, ip after 24 hrs to MIC for Candida albicans isolate K1; format: functional; conditions: route intraperitoneal
[11] = Ratio of AUC in ICR/Swiss neutropenic mouse at 1-Log kill dose of 20.6 mg/kg, ip after 24 hrs to MIC for Candida glabrata isolate 37661; format: functional; conditions: route intraperitoneal
[12] = Ratio of AUC in ICR/Swiss neutropenic mouse at 1-Log kill dose of 4.26 mg/kg, ip after 24 hrs to MIC for Candida glabrata isolate 34341; format: functional; conditions: route intraperitoneal
[13] = Ratio of AUC in ICR/Swiss neutropenic mouse at 1-Log kill dose of 6.70 mg/kg, ip after 24 hrs to MIC for Candida glabrata isolate 570; format: functional; conditions: dose 6.7 mg/kg; route intraperitoneal
[14] = Ratio of AUC in ICR/Swiss neutropenic mouse at 1-Log kill dose of 7.89 mg/kg, ip after 24 hrs to MIC for Candida glabrata isolate 33616; format: functional; conditions: route intraperitoneal
[15] = Ratio of fAUC in ICR/Swiss neutropenic mouse at 1-Log kill dose of 10.4 mg/kg, ip after 24 hrs to MIC for Candida albicans isolate 98-210; format: functional; conditions: route intraperitoneal
[16] = Ratio of fAUC in ICR/Swiss neutropenic mouse at 1-Log kill dose of 2.36 mg/kg, ip after 24 hrs to MIC for Candida albicans isolate 580; format: functional; conditions: route intraperitoneal
[17] = Ratio of fAUC in ICR/Swiss neutropenic mouse at 1-Log kill dose of 4.08 mg/kg, ip after 24 hrs to MIC for Candida albicans isolate K1; format: functional; conditions: route intraperitoneal
[18] = Ratio of fAUC in ICR/Swiss neutropenic mouse at 1-Log kill dose of 20.6 mg/kg, ip after 24 hrs to MIC for Candida glabrata isolate 37661; format: functional; conditions: route intraperitoneal
[19] = Ratio of fAUC in ICR/Swiss neutropenic mouse at 1-Log kill dose of 6.70 mg/kg, ip after 24 hrs to MIC for Candida glabrata isolate 570; format: functional; conditions: dose 6.7 mg/kg; route intraperitoneal
[20] = Ratio of fAUC in ICR/Swiss neutropenic mouse at 1-Log kill dose of 7.89 mg/kg, ip after 24 hrs to MIC for Candida glabrata isolate 33616; format: functional; conditions: route intraperitoneal
Candida albicans [21] = experiment: Antifungal activity against Candida albicans; format: functional
Method in brief: (§1)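 Broth microdilution MIC per CLSI M27-A2. Two endpoints were read against the drug-free control well: partial inhibition (M1, CLSI recommended) and complete inhibition (M2). Tests were run in duplicate on four separate occasions, and the value is the mean.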

Candida albicans [22] = experiment: Antifungal activity against Candida albicans isolate 98-210 by CLSI method; format: functional; method in brief: as §1
Candida albicans [23] = experiment: Antifungal activity against Candida albicans isolate 580 by CLSI method; format: functional; method in brief: as §1
Nakaseomyces glabratus [24] = experiment: Antifungal activity against Candida glabrata isolate 37661 by CLSI method; format: functional
Method in brief: (§2)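 Broth microdilution per CLSI M27-A2. The MIC was read at partial inhibition (M1) and at complete inhibition (M2) against the drug-free control. Done in duplicate on four separate occasions and reported as the mean.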

Nakaseomyces glabratus [25] = experiment: Antifungal activity against Candida glabrata isolate 34341 by CLSI method; format: functional; method in brief: as §2
Nakaseomyces glabratus [26] = experiment: Antifungal activity against Candida glabrata isolate 570 by CLSI method; format: functional; method in brief: as §1
[27] = AUC (0 to infinity) in Candida infected ICR/Swiss neutropenic mouse at 20 mg/kg, ip; format: ADME, organism-based; set-up: time infinity, dose 20 mg/kg, route intraperitoneal; conditions: plasma
Method in brief: (§3)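 Single intraperitoneal micafungin doses (80, 20, 5 mg/kg in 0.2 ml, 0.15 M NaCl) given to infected neutropenic mice. Serum was taken from 3 mice per time point at 1, 2, 4, 6, 8, 12, 24 and 48 h. Drug was measured by microbiologic assay with C. albicans K1 (LLOQ 0.12 μg/ml). Noncompartmental analysis; half-life by nonlinear least squares; AUC by trapezoidal rule.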

[28] = Cmax in Candida infected ICR/Swiss neutropenic mouse at 5 mg/kg, ip; format: ADME, organism-based; set-up: dose 5 mg/kg, route intraperitoneal; conditions: in vivo; method in brief: as §3
Nakaseomyces glabratus [29] = experiment: Fungistatic activity against Candida glabrata isolate 33616 infected in ICR/Swiss neutropenic mouse after 24 hrs; format: functional
Method in brief: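 Neutropenic female ICR/Swiss mice received cyclophosphamide sc at 150 mg/kg on day −4, 100 mg/kg on day −1 and 100 mg/kg on day +2. Mice were infected iv via the tail vein, and ip micafungin in 0.15 M NaCl started 2 h later. Six dose levels from 0.078 to 80 mg/kg/24 h were given q24h for 4 days, 3 mice per dose. Kidney CFU were counted at 96 h. The static dose was derived from a sigmoid Emax (Hill) fit.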

Candida albicans [30] = experiment: Antifungal activity against Candida albicans isolate 98-210 infected in ICR/Swiss neutropenic mouse assessed as dose required for 1-log kill after 24 hrs; format: functional
Method in brief: (§4)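 Neutropenic mice (cyclophosphamide sc 150 mg/kg day −4, 100 mg/kg day −1 and +2) infected iv by tail vein 2 h before therapy. Micafungin given ip every 24 h for 4 days at six fourfold-spaced dose levels, 0.078–80 mg/kg/24 h, 3 mice per group. Kidney CFU read at 96 h. Hill-model fit; dose giving 1 log10 below start-of-therapy burden.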

Nakaseomyces glabratus [31] = experiment: Antifungal activity against Candida glabrata isolate 33609 infected in ICR/Swiss neutropenic mouse assessed as dose required for 1-log kill after 24 hrs; format: functional; method in brief: as §4

`CCCCCOc1ccc(-c2cc(-c3ccc(C(=O)N[C@H]4C[C@@H](O)[C@@H](O)NC(=O)[C@@H]5[C@@H](O)[C@@H](C)CN5C(=O)[C@H]([C@H](O)CC(N)=O)NC(=O)[C@H]([C@H](O)[C@@H](O)c5ccc(O)c(OS(=O)(=O)O)c5)NC(=O)[C@@H]5C[C@@H](O)CN5C(=O)[C@H]([C@@H](C)O)NC4=O)cc3)no2)cc1` [MICAFUNGIN] (X1-[Orn(4R-OH,5R-OH)]T[Hyp][hTyr(3S-OH,4S-OH,3'-OSO3H)][Gln(3R-OH)][Pro(3S-OH,4S-Me)]; lactam 1-C) gave a RatioAUC/MIC [1] of 7857, a RatioAUC/MIC [2] of 1103 and a RatioAUC/MIC [3] of 3571. For the same molecule, the fAUC/MIC [4] was 13, the fAUC/MIC [5] was 19.6 and the fAUC/MIC [6] was 0.5. It also gave a fAUC/MIC [7] of 1.9, a fAUC/MIC [8] of 6.2 and a RatioAUC/MIC [9] of 18400. The RatioAUC/MIC [10] was 7533, the RatioAUC/MIC [11] was 2080 and the RatioAUC/MIC [12] was 1960. The RatioAUC/MIC [13] was 12066, the RatioAUC/MIC [14] was 848 and the fAUC/MIC [15] was 46. The fAUC/MIC [16] was 4.21, the fAUC/MIC [17] was 18.8 and the fAUC/MIC [18] was 5.2. The fAUC/MIC [19] was 30.2, the fAUC/MIC [20] was 2.2 and the MIC50 (Candida albicans [21]) was 0.015 µg/mL (≈ 0.0118 µM). For the same molecule, the MIC90 (Candida albicans [21]) was 0.03 µg/mL (≈ 0.0236 µM), the MIC (Candida albicans [22]) was 0.03 µg/mL (≈ 0.0236 µM) and the MIC50 (Candida albicans [22]) was 0.016 µg/mL (≈ 0.0126 µM). It also gave an MIC (Candida albicans [23]) of 0.016 µg/mL (≈ 0.0126 µM), an MIC50 (Candida albicans [23]) of 0.008 µg/mL (≈ 0.0063 µM) and an MIC (Nakaseomyces glabratus [24]) of 0.25 µg/mL (≈ 0.197 µM). It also gave an MIC50 (Nakaseomyces glabratus [24]) of 0.25 µg/mL (≈ 0.197 µM), an MIC (Nakaseomyces glabratus [25]) of 0.12 µg/mL (≈ 0.0945 µM) and an MIC50 (Nakaseomyces glabratus [25]) of 0.06 µg/mL (≈ 0.0472 µM). It also gave an MIC (Nakaseomyces glabratus [26]) of 0.03 µg/mL (≈ 0.0236 µM), an MIC50 (Nakaseomyces glabratus [26]) of 0.016 µg/mL (≈ 0.0126 µM) and an AUC(0-inf) [27] of 520 µg·h/mL. For the same molecule, the Cmax [28] was 7000 ng/mL, the Activity (Nakaseomyces glabratus [29]) was 3.88 mg/kg and the Activity (Candida albicans [30]) was 10.4 mg/kg. The Activity (Nakaseomyces glabratus [31]) was 1.4 mg/kg.

From ChEMBL document CHEMBL1275496, “In vivo pharmacodynamic target investigation for micafungin against Candida albicans and C. glabrata in a neutropenic murine candidiasis model” (Antimicrob Agents Chemother, 2008)
